Holding throughout (assay type): functional, Homo sapiens
Experiment [1] concerns HUVEC. Briefly: Decrease in ATP-binding cassette, subfamily G, member 1 gene expression in HUVEC at 5 ug/ml after 4 hrs relative to control.
The subject of experiment [2] is HUVEC. Put plainly: Increase in SerpinB2 gene expression in HUVEC at 5 ug/ml after 4 hrs relative to control. The method, boiled down:
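HUVEC exposed to the purified compound at 5 μg/ml. SerpinB2 mRNA quantified by real-time RT-PCR against untreated control HUVEC, reported as log2 relative quantity (log2RQ). The same SerpinB2 RT-PCR read-out guided activity-based fractionation of the herbal extract.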

Experiment [3] has as its system HUVEC. Briefly: Decrease in zinc finger and BTB domain containing 16 gene expression in HUVEC at 5 ug/ml after 4 hrs relative to control.
The subject of experiment [4] is HUVEC. Put plainly: Increase in TI-PARP gene expression in HUVEC at 5 ug/ml after 4 hrs relative to control.
In experiment [5] the test system is HUVEC. Put plainly: Decrease in mesenchyme homebox2 gene expression in HUVEC at 5 ug/ml after 4 hrs relative to control.
The test system of experiment [6] is HUVEC. Briefly: Increase in CYP450, family 1, subfamily B, polypeptide 1 gene expression in HUVEC at 5 ug/ml after 4 hrs relative to control.
Experiment [7] relates to HUVEC. Briefly: Decrease in AT rich interactive domain 1A gene expression in HUVEC at 5 ug/ml after 4 hrs relative to control.
The test system of experiment [8] is HUVEC. Briefly: Decrease in perlecan gene expression in HUVEC at 5 ug/ml after 4 hrs relative to control.
Experiment [9] has as its system HUVEC. Put plainly: Increase in solute carrier family 7, member 11 gene expression in HUVEC at 5 ug/ml after 4 hrs relative to control.
Experiment [10] has as its system HUVEC. Put plainly: Increase in COX2 gene expression in HUVEC at 5 ug/ml after 4 hrs relative to control.

With `C/C=C/C#CC#C/C=C/CCC(CCOC(C)=O)OC(C)=O` (stereo not given), the Fold change with HUVEC [1] was -1.9; in the experiment on HUVEC [2] it was 2; with HUVEC [3] it was -2; with HUVEC [4], 2.3; in the experiment with HUVEC [5], -2.1; with HUVEC [6], 6.5. Moreover, the Fold change with HUVEC [7] was -1.9; with HUVEC [8], -1.7; with HUVEC [9] it was 2.3; in the experiment on HUVEC [10], 2.

For the origin of these results see ChEMBL document CHEMBL1140583, “A polyacetylene compound from herbal medicine regulates genes associated with thrombosis in endothelial cells” (2007).
